Laboratory results reported in ChEMBL document CHEMBL1158122, “Anti-inflammatory, anti-tumor-promoting, and cytotoxic activities of constituents of marigold (Calendula officinalis) flowers” (J Nat Prod, 2006).

What was measured:
NCI-H322M = assay: Cytotoxicity against human NCI-H322M cells after 48 hrs by SRB assay; assay type: functional
NCI-H460 = assay: Cytotoxicity against human NCI-H460 cells after 48 hrs by SRB assay; assay type: functional; conditions: NCI-H460, 48 h
NCI-H522 = assay: Cytotoxicity against human NCI-H522 cells after 48 hrs by SRB assay; assay type: functional; conditions: NCI-H522, 48 h
COLO 205 = assay: Cytotoxicity against human COLO205 cells after 48 hrs by SRB assay; assay type: functional; conditions: COLO 205, 48 h
HCC 2998 = assay: Cytotoxicity against human HCC2998 cells after 48 hrs by SRB assay; assay type: functional; conditions: HCC 2998, 48 h
[1] = Cytotoxicity against human HCT 116 cells after 48 hrs by SRB assay; assay type: functional; conditions: HCT-116, 48 h
HT-29 = assay: Cytotoxicity against human HT-29 cells after 48 hrs by SRB assay; assay type: functional; conditions: HT-29, 48 h
KM12 = assay: Cytotoxicity against human KM12 cells after 48 hrs by SRB assay; assay type: functional; conditions: KM12, 48 h
SW-620 = assay: Cytotoxicity against human SW620 cells after 48 hrs by SRB assay; assay type: functional; conditions: SW-620, 48 h
SF-268 = assay: Cytotoxicity against human SF-268 cells after 48 hrs by SRB assay; assay type: functional; conditions: SF-268, 48 h
SF-295 = assay: Cytotoxicity against human SF-295 cells after 48 hrs by SRB assay; assay type: functional; conditions: SF-295, 48 h
SNB-19 = assay: Cytotoxicity against human SNB-19 cells after 48 hrs by SRB assay; assay type: functional; conditions: SNB-19, 48 h
LOX IMVI = assay: Cytotoxicity against human LOX IMVI cells after 48 hrs by SRB assay; assay type: functional
Malme-3M = assay: Cytotoxicity against human MALME-3M cells after 48 hrs by SRB assay; assay type: functional
SK-MEL-2 = assay: Cytotoxicity against human SK-MEL-2 cells after 48 hrs by SRB assay; assay type: functional; conditions: SK-MEL-2, 48 h
[2] = Cytotoxicity against human SK MEL28 cells after 48 hrs by SRB assay; assay type: functional; conditions: SK-MEL-28, 48 h
SK-MEL-5 = assay: Cytotoxicity against human SK-MEL-5 cells after 48 hrs by SRB assay; assay type: functional; conditions: SK-MEL-5, 48 h
UACC-257 = assay: Cytotoxicity against human UACC-257 cells after 48 hrs by SRB assay; assay type: functional; conditions: UACC-257, 48 h
How it was run: (§1)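 Tested in the NCI panel of 60 human tumour cell lines covering lung, colon, melanoma, renal, ovarian, breast and leukaemia. At least five concentrations were run in 10-fold dilutions starting from 10^-4 M. Exposure was continuous for 48 h. Growth or viability was estimated by sulforhodamine B protein staining, and GI50 values were reported.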

UACC-62 = assay: Cytotoxicity against human UACC-62 cells after 48 hrs by SRB assay; assay type: functional; conditions: UACC-62, 48 h; how it was run: as §1
IGROV-1 = assay: Cytotoxicity against human IGROV1 cells after 48 hrs by SRB assay; assay type: functional; conditions: IGROV-1, 48 h
OVCAR-3 = assay: Cytotoxicity against human OVCAR-3 cells after 48 hrs by SRB assay; assay type: functional; conditions: OVCAR-3, 48 h
OVCAR-5 = assay: Cytotoxicity against human OVCAR5 cells after 48 hrs by SRB assay; assay type: functional; conditions: OVCAR-5, 48 h
OVCAR-8 = assay: Cytotoxicity against human OVCAR8 cells after 48 hrs by SRB assay; assay type: functional; conditions: OVCAR-8, 48 h
786-0 = assay: Cytotoxicity against human 786-0 cells after 48 hrs by SRB assay; assay type: functional; conditions: 786-0, 48 h
NCI-H23 = assay: Cytotoxicity against human NCI-H23 cells after 48 hrs by SRB assay; assay type: functional; conditions: NCI-H23, 48 h
CAKI-1 = assay: Cytotoxicity against human Caki-1 cells after 48 hrs by SRB assay; assay type: functional; conditions: CAKI-1, 48 h
RXF 393 = assay: Cytotoxicity against human […] cells after 48 hrs by SRB assay; assay type: functional; conditions: RXF 393, 48 h
SN12C = assay: Cytotoxicity against human SN12C cells after 48 hrs by SRB assay; assay type: functional
TK-10 = assay: Cytotoxicity against human TK-10 cells after 48 hrs by SRB assay; assay type: functional; conditions: TK-10, 48 h; how it was run: as §1
UO-31 = assay: Cytotoxicity against human UO-31 cells after 48 hrs by SRB assay; assay type: functional; conditions: UO-31, 48 h; how it was run: as §1
PC-3 = assay: Cytotoxicity against human PC-3 cells after 48 hrs by SRB assay; assay type: functional; conditions: PC-3, 48 h
MCF7 = assay: Cytotoxicity against human MCF7 cells after 48 hrs by SRB assay; assay type: functional; conditions: MCF7, 48 h
NCI/ADR-RES = assay: Cytotoxicity against human NCI/ADR-RES cells after 48 hrs by SRB assay; assay type: functional
MDA-MB-231 = assay: Cytotoxicity against human MDA-MB-231 cells after 48 hrs by SRB assay; assay type: functional; conditions: MDA-MB-231, 48 h
[3] = Cytotoxicity against human Hs 578T cells after 48 hrs by SRB assay; assay type: functional
MDA-MB-435 = assay: Cytotoxicity against human MDA-MB-435 cells after 48 hrs by SRB assay; assay type: functional; conditions: MDA-MB-435, 48 h
BT-549 = assay: Cytotoxicity against human BT-549 cells after 48 hrs by SRB assay; assay type: functional; conditions: BT-549, 48 h
T47D = assay: Cytotoxicity against human T47D cells after 48 hrs by SRB assay; assay type: functional; how it was run: as §1
HCT-15 = assay: Cytotoxicity against human HCT-15 cells after 48 hrs by SRB assay; assay type: functional; conditions: HCT-15, 48 h
Raji [4] = assay: Inhibition of TPA-induced EBV-early antigen activation in human Raji cells at 1000 molar ratio relative to TPA; assay type: cell-based; parameters: scale not given: the % may be the effect or the level left; conditions: human gammaherpesvirus 4
Raji [5] = assay: Inhibition of TPA-induced EBV-early antigen activation in human Raji cells at 500 molar ratio relative to TPA; assay type: cell-based; parameters: scale not given: the % may be the effect or the level left; conditions: human gammaherpesvirus 4
Raji [6] = assay: Inhibition of TPA-induced EBV-early antigen activation in human Raji cells at 100 molar ratio relative to TPA; assay type: cell-based; parameters: scale not given: the % may be the effect or the level left; conditions: human gammaherpesvirus 4
Raji [7] = assay: Inhibition of TPA-induced EBV-early antigen activation in human Raji cells at 10 molar ratio relative to TPA; assay type: cell-based; parameters: scale not given: the % may be the effect or the level left; conditions: human gammaherpesvirus 4
[8] = Inhibition of TPA-induced EBV-early antigen activation in human Raji cells relative to TPA; assay type: cell-based, human gammaherpesvirus 4
[9] = Cytotoxicity against human Raji cells assessed as cell viability at 1000 molar ratio; assay type: cell-based; conditions: read-out: Activity
How it was run: (§2)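 Raji cells were treated with 32 pmol TPA to induce EBV early antigen activation. The test agent was added at 10, 100, 500 or 1000 mol ratio relative to TPA, and Raji cell viability was measured alongside EA activation.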

[10] = Cytotoxicity against human Raji cells assessed as cell viability at 500 molar ratio; assay type: cell-based; conditions: read-out: Activity; how it was run: as §2
[11] = Cytotoxicity against human Raji cells assessed as cell viability at 100 molar ratio; assay type: cell-based; conditions: read-out: Activity; how it was run: as §2
[12] = Cytotoxicity against human Raji cells assessed as cell viability at 10 molar ratio; assay type: cell-based; conditions: read-out: Activity; how it was run: as §2
Mus musculus = assay: Antiinflammatory activity against TPA-induced ear edema in mouse; assay type: functional
How it was run: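 Specific-pathogen-free female ICR mice were housed five per cage at 24 ± 2 °C. Inflammation was induced on the ear with TPA at 1 µg/ear, and the test agent was applied per ear. Ear edema inhibition was expressed as ID50 in mg per ear.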

HL-60 = assay: Cytotoxicity against human HL-60 cells after 48 hrs by SRB assay; assay type: functional; conditions: HL-60, 48 h
K562 = assay: Cytotoxicity against human K-562 cells after 48 hrs by SRB assay; assay type: functional; conditions: K562, 48 h
MOLT-4 = assay: Cytotoxicity against human MOLT-4 cells after 48 hrs by SRB assay; assay type: functional; conditions: MOLT-4, 48 h
A549 = assay: Cytotoxicity against human A549 cells after 48 hrs by SRB assay; assay type: functional; conditions: A549, 48 h
EKVX = assay: Cytotoxicity against human EKVX cells after 48 hrs by SRB assay; assay type: functional
HOP-62 = assay: Cytotoxicity against human HOP-62 cells after 48 hrs by SRB assay; assay type: functional; conditions: HOP-62, 48 h
HOP-92 = assay: Cytotoxicity against human HOP-92 cells after 48 hrs by SRB assay; assay type: functional; conditions: HOP-92, 48 h
NCI-H226 = assay: Cytotoxicity against human NCI-H226 cells after 48 hrs by SRB assay; assay type: functional; conditions: NCI-H226, 48 h
ACHN = assay: Cytotoxicity against human ACHN cells after 48 hrs by SRB assay; assay type: functional

CCCCOC(=O)[C@H]1O[C@@H](O[C@H]2CC[C@]3(C)[C@H]4CC=C5[C@@H]6CC(C)(C)CC[C@]6(C(=O)O)CC[C@@]5(C)[C@]4(C)CC[C@H]3C2(C)C)[C@H](O[C@@H]2O[C@H](CO)[C@@H](O)[C@H](O)[C@H]2O)[C@@H](O[C@@H]2O[C@H](CO)[C@H](O)[C@H](O)[C@H]2O)[C@@H]1O
GI50 (NCI-H322M): 19 µM
GI50 (NCI-H460): 33.3 µM
GI50 (NCI-H522): 43.9 µM
GI50 (COLO 205): 20.1 µM
GI50 (HCC 2998): 21.8 µM
GI50 [1]: 20.6 µM
GI50 (HT-29): 34.2 µM
GI50 (KM12): 30.8 µM
GI50 (SW-620): 36.6 µM
GI50 (SF-268): 27.7 µM
GI50 (SF-295): 26 µM
GI50 (SNB-19): 22.5 µM
GI50 (LOX IMVI): 18 µM
GI50 (Malme-3M): 17.8 µM
GI50 (SK-MEL-2): 40.9 µM
GI50 [2]: 26.7 µM
GI50 (SK-MEL-5): 33.1 µM
GI50 (UACC-257): 26.2 µM
GI50 (UACC-62): 20.9 µM
GI50 (IGROV-1): > 100 µM
GI50 (OVCAR-3): > 100 µM
GI50 (OVCAR-5): 28.8 µM
GI50 (OVCAR-8): 66.8 µM
GI50 (786-0): 26.2 µM
GI50 (NCI-H23): 22.8 µM
GI50 (CAKI-1): 33.4 µM
GI50 (RXF 393): 58.5 µM
GI50 (SN12C): 21.8 µM
GI50 (TK-10): 33.3 µM
GI50 (UO-31): 49.2 µM
GI50 (PC-3): 34.7 µM
GI50 (MCF7): 38.4 µM
GI50 (NCI/ADR-RES): 74 µM
GI50 (MDA-MB-231): 14.5 µM
GI50 [3]: 38 µM
GI50 (MDA-MB-435): 30.6 µM
GI50 (BT-549): 21.5 µM
GI50 (T47D): 48 µM
GI50 (HCT-15): 20.9 µM
Activity (Raji [4]): 11%
Activity (Raji [5]): 49.3%
Activity (Raji [6]): 71%
Activity (Raji [7]): 100%
IC50 [8]: 473 molar ratio
viability at 1000 molar ratio [9]: 70%
viability at 500 molar ratio [10]: > 80%
viability at 100 molar ratio [11]: > 80%
viability at 10 molar ratio [12]: > 80%
ID50 (Mus musculus): 0.06 mg
GI50 (HL-60): 22.3 µM
GI50 (K562): 23.2 µM
GI50 (MOLT-4): 7.77 µM
GI50 (A549): 34.1 µM
GI50 (EKVX): 24.4 µM
GI50 (HOP-62): 19.4 µM
GI50 (HOP-92): 33.2 µM
GI50 (NCI-H226): 29.2 µM
GI50 (ACHN): 20.6 µM
